Measured values from ChEMBL document CHEMBL4020742, “Design and optimization of purine derivatives as in vivo active PDE10A inhibitors” (Bioorg Med Chem, 2017).
pIC50: −log10 of the molar value. The source made the active and inactive calls. The rule behind the calls is not given here.

Key:
CYP2C9 [1] = target: T1, CYP2C9 (Homo sapiens, UniProt P11712); assay: (§1) Inhibition of CYP2C9 in human microsomes at 10 uM using diclofenac as substrate preincubated for 5 mins followed by NADPH addition measured 20 mins relative to control; format: ADME; settings: human microsomes, probe diclofenac, read-out: TDI
T1 sequence (P11712 whole entry): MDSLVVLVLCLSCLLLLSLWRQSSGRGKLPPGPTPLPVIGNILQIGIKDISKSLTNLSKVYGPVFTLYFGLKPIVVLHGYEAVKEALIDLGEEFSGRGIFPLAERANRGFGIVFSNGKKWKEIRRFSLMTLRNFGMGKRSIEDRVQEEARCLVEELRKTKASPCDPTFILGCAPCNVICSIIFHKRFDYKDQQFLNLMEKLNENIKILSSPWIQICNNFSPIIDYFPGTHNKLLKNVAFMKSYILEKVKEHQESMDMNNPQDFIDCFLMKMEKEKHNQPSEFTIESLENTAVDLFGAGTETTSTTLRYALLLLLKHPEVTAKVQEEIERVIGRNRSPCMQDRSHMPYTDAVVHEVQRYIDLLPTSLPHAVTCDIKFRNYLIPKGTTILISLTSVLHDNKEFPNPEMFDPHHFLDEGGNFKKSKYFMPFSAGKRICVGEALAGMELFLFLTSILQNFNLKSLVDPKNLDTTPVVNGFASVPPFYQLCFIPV
Method in brief: (§2)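 Pooled human microsomes (0.2 mg/mL) in 100 mM phosphate pH 7.4 with a probe cocktail: midazolam 10 µM, dextromethorphan 10 µM, diclofenac 20 µM, phenacetin 100 µM, mephenytoin 100 µM. Test compound was 10 µM; organic solvent was under 1%. After 5 min preincubation at 37 °C, 1 mmol/L NADPH was added and the reaction ran 20 min, keeping substrate conversion below 20%. Metabolite formation was expressed relative to PBS control.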

[2] = Half life in mouse liver microsomes at 1 uM preincubated for 5 mins followed by NADPH addition measured up to 30 mins by LC-MS/MS analysis; format: ADME, microsome
Method in brief: (§3)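 Liver microsomes (0.5 mg/mL) plus 1 µM compound were preincubated 5 min at 37 °C in 0.1 M phosphate buffer pH 7.4 containing EDTA and MgCl₂. NADPH started the reaction. Samples at 0, 5, 10 and 30 min were quenched with cold acetonitrile containing tinidazole internal standard and centrifuged. Parent remaining was quantified by LC/MS/MS.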

[3] = target: T2, cAMP and cAMP-inhibited cGMP 3',5'-cyclic phosphodiesterase 10A (Homo sapiens, UniProt Q9Y233); assay: (§4) Inhibition of recombinant human N-terminal GST-tagged PDE10A1 (2 to 789 residues) expressed in baculovirus infected Sf9 cells using fluorescein-labeled cAMP as substrate preincubated for 15 mins followed by substrate addition measured after 30 mins by IMAP fluorescence polarization assay
T2 sequence (Q9Y233 whole entry, the tested form may be a part): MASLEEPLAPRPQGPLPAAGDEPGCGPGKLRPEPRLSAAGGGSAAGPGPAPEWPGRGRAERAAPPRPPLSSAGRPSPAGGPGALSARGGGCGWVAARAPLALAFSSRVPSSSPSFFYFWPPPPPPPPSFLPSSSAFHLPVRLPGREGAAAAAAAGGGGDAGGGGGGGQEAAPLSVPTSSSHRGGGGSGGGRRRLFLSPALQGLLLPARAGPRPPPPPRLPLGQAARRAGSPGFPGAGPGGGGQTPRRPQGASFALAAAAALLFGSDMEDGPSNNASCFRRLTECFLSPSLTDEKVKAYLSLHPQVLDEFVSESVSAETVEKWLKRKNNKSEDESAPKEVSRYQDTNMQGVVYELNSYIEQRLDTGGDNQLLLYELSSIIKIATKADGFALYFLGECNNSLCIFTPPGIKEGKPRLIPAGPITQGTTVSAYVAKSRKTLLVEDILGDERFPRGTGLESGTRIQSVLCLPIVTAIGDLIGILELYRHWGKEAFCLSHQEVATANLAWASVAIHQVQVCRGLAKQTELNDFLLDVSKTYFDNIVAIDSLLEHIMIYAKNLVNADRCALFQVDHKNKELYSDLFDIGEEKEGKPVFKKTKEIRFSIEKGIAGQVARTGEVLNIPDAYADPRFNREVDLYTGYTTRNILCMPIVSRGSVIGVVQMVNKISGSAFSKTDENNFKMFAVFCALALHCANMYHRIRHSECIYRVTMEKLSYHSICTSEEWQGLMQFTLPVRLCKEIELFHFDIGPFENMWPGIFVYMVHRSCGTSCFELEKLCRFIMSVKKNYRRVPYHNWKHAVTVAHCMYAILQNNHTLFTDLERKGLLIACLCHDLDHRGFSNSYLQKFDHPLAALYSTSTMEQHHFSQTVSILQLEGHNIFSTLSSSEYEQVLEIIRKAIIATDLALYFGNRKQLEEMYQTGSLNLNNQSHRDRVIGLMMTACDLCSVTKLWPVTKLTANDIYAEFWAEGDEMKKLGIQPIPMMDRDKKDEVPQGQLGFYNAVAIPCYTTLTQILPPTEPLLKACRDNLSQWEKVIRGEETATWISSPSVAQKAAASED
Method in brief: (§5)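 Recombinant PDE4A1A, PDE2A1 or PDE10A1 was incubated with compound (1% DMSO, duplicate) for 15 min at RT. Fluorescein-cAMP was then added for 30 min at RT, and the reaction was stopped with IMAP binding reagent (1 h, dark). FP was read at Ex485/Em535. Inhibition was set against no-enzyme and DMSO controls. IC50 came from a four-parameter logistic fit; values are the mean of at least two measurements.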

PDE2A1 = PDE2A1 (Homo sapiens, UniProt O00408); assay: as §4, with “FLAG-tagged PDE2A1” for “GST-tagged PDE10A1”, “941” for “789”, “cells at 1 uM” for “cells”, “assay relative to control” for “assay”; settings: probe fluorescein-labeled cAMP; method in brief: as §5
Sequence of PDE2A1 (O00408 whole entry): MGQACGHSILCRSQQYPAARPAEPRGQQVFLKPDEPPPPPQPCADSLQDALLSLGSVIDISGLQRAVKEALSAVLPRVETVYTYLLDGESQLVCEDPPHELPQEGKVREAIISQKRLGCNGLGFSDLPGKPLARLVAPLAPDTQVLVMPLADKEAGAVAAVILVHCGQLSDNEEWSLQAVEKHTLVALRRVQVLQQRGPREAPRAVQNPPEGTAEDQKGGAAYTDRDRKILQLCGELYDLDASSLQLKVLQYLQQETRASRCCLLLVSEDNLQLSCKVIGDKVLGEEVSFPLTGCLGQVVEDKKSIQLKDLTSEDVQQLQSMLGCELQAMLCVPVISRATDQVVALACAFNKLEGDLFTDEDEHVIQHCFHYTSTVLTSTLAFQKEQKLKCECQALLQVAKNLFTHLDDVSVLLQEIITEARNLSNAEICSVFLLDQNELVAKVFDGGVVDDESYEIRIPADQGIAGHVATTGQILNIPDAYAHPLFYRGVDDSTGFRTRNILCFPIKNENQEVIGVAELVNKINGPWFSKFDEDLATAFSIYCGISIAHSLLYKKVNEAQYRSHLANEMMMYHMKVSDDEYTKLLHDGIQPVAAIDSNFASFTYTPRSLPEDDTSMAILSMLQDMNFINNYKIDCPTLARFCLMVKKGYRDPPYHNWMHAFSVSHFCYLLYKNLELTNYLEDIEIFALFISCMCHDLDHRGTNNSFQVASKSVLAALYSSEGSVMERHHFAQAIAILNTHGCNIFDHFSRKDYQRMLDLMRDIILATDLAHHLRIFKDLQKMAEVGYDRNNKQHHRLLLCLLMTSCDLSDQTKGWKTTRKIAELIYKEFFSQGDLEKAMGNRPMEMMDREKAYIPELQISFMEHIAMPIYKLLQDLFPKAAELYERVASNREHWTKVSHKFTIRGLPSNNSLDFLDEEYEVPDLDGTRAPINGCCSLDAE

[4] = target: T2, cAMP and cAMP-inhibited cGMP 3',5'-cyclic phosphodiesterase 10A; assay: as §4, with “cells at 5 uM” for “cells”, “assay relative to control” for “assay”; method in brief: as §5
CYP1A2 [5] = target: T3, CYP1A2 (Homo sapiens, UniProt P05177); assay: Inhibition of CYP1A2 in human microsomes at 10 uM using phenacetin as substrate preincubated for 5 mins followed by NADPH addition measured 20 mins relative to control; format: ADME; settings: probe phenacetin, read-out: TDI; method in brief: as §2
T3 sequence (P05177 whole entry): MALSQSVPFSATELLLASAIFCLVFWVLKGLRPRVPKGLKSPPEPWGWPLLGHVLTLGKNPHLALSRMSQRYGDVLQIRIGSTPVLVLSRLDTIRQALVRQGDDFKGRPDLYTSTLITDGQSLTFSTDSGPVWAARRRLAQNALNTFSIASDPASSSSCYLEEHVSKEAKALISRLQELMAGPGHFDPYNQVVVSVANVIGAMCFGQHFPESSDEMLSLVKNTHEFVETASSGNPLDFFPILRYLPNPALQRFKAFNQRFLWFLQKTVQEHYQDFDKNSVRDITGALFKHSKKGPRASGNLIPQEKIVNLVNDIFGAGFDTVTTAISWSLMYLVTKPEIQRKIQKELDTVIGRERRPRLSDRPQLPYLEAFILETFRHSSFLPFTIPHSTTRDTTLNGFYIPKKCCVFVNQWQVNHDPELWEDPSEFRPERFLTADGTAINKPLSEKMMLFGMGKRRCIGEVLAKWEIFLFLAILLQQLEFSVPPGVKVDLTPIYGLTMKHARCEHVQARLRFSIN

[6] = Half life in human liver microsomes at 1 uM preincubated for 5 mins followed by NADPH addition measured up to 30 mins by LC-MS/MS analysis; format: ADME, microsome; method in brief: as §3
Cytochrome P450 2C9 [7] = target: T4, Cytochrome P450 2C9 (Homo sapiens, UniProt P11712); assay: (§6) […] of CYP2C9 in human microsomes at 10 uM using diclofenac as substrate preincubated for 5 mins followed by NADPH addition measured 20 mins relative to control; format: ADME; settings: microsomes, 20 min, 10 µM
T4 sequence (P11712 whole entry): as the sequence (P11712 whole entry) above

Cytochrome P450 3A4 [8] = target: T5, Cytochrome P450 3A4 (Homo sapiens, UniProt P08684); assay: (§7) Time-dependent inhibition of CYP3A4 in human microsomes at 10 uM using midazolam as substrate preincubated for 5 mins followed by NADPH addition measured 20 mins relative to control; format: ADME; settings: microsomes, 20 min, 10 µM
T5 sequence (P08684 whole entry): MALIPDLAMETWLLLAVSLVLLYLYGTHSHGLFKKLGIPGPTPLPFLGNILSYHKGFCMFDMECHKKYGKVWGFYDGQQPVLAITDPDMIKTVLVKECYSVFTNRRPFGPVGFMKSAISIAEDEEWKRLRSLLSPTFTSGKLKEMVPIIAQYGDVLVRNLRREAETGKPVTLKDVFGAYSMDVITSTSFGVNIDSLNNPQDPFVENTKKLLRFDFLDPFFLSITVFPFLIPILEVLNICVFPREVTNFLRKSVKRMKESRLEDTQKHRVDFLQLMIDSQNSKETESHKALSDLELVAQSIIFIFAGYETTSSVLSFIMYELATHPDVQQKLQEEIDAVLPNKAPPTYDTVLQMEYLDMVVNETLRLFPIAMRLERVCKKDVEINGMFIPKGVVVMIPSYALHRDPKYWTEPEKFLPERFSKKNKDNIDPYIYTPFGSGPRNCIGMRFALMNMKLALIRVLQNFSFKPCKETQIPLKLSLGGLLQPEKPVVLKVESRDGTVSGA

Cytochrome P450 2C19 [9] = target: T6, Cytochrome P450 2C19 (Homo sapiens, UniProt P33261); assay: (§8) […] of CYP2C19 in human microsomes at 10 uM using mephenytoin as substrate preincubated for 5 mins followed by NADPH addition measured 20 mins relative to control; format: ADME; settings: microsomes, 20 min, 10 µM
T6 sequence (P33261 whole entry): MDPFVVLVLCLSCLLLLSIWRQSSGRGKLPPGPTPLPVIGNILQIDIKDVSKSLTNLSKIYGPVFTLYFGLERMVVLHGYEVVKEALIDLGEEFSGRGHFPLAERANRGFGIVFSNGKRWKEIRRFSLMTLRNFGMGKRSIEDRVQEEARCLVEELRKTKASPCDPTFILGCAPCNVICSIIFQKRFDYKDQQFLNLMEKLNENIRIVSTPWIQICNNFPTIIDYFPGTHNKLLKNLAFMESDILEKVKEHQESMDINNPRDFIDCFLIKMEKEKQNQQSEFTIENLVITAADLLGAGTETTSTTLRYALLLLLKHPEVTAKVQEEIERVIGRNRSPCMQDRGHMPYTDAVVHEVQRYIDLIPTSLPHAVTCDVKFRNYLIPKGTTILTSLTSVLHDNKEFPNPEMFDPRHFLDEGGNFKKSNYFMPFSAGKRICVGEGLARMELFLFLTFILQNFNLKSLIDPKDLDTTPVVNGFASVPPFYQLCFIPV

Cytochrome P450 1A2 = target: T7, Cytochrome P450 1A2 (Homo sapiens, UniProt P05177); assay: (§9) Time-dependent inhibition of CYP1A2 in human microsomes at 10 uM using phenacetin as substrate preincubated for 5 mins followed by NADPH addition measured 20 mins relative to control; format: ADME; settings: microsomes, 20 min, 10 µM
T7 sequence (P05177 whole entry): T3 sequence (P05177 whole entry)

Cytochrome P450 2C19 [10] = target: T6, Cytochrome P450 2C19; assay: (§10) Inhibition of CYP2C19 in human microsomes at 10 uM using mephenytoin as substrate preincubated for 5 mins followed by NADPH addition measured 20 mins relative to control; format: ADME; settings: microsomes, 20 min, 10 µM; method in brief: as §2
CYP2D6 [11] = target: T8, CYP2D6 (Homo sapiens, UniProt P10635); assay: (§11) Inhibition of CYP2D6 in human microsomes at 10 uM using dextromethorphan as substrate preincubated for 5 mins followed by NADPH addition measured 20 mins relative to control; format: ADME; settings: human microsomes, probe dextromethorphan, read-out: TDI; method in brief: as §2
T8 sequence (P10635 whole entry): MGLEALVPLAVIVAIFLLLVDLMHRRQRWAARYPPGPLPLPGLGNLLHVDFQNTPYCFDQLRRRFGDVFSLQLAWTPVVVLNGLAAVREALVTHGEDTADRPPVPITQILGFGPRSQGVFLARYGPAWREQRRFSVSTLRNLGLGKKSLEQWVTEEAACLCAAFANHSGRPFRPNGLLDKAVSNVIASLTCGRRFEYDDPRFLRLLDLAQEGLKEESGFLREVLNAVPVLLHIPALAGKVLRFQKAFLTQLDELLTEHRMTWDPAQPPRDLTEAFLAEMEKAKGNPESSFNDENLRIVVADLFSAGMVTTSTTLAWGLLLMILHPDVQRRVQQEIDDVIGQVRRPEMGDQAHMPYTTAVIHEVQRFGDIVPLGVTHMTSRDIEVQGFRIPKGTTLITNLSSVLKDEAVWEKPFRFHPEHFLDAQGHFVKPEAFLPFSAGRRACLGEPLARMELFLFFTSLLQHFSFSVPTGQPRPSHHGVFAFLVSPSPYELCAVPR

CYP3A4 [12] = target: T9, CYP3A4 (Homo sapiens, UniProt P08684); assay: (§12) Inhibition of CYP3A4 in human microsomes at 10 uM using midazolam as substrate preincubated for 5 mins followed by NADPH addition measured 20 mins relative to control; format: ADME; settings: human microsomes, probe midazolam, read-out: TDI; method in brief: as §2
T9 sequence (P08684 whole entry): as the sequence (P08684 whole entry) above

Cytochrome P450 2D6 [13] = target: T10, Cytochrome P450 2D6 (Homo sapiens, UniProt P10635); assay: (§13) […] of CYP2D6 in human microsomes at 10 uM using dextromethorphan as substrate preincubated for 5 mins followed by NADPH addition measured 20 mins relative to control; format: ADME; settings: microsomes, 20 min, 10 µM
T10 sequence (P10635 whole entry): as the sequence (P10635 whole entry) above

CYP1A2 [14] = target: T3, CYP1A2; assay: as §9; format: ADME; settings: human microsomes, probe phenacetin, read-out: TDI
CYP2C19 [15] = target: T11, CYP2C19 (Homo sapiens, UniProt P33261); assay: as §10; format: ADME; settings: human microsomes, probe mephenytoin, read-out: TDI; method in brief: as §2
T11 sequence (P33261 whole entry): as the sequence (P33261 whole entry) above

Cytochrome P450 3A4 [16] = target: T5, Cytochrome P450 3A4; assay: as §12; format: ADME; settings: microsomes, 20 min, 10 µM; method in brief: as §2
CYP2C9 [17] = target: T1, CYP2C9; assay: as §6; format: ADME; settings: human microsomes, probe diclofenac, read-out: TDI
CYP2C19 [18] = target: T11, CYP2C19; assay: as §8; format: ADME; settings: human microsomes, probe mephenytoin, read-out: TDI
CYP2D6 [19] = target: T8, CYP2D6; assay: as §13; format: ADME; settings: human microsomes, probe dextromethorphan, read-out: TDI
Rattus norvegicus [20] = assay: Antipsychotic activity in Sprague-Dawley rat assessed as inhibition of PCP-induced hyperlocomotion at 10 mg/kg, po pretreated for 30 mins followed by PCP addition measured after 5 mins for 1.5 hrs by open field test; format: functional, organism-based
Method in brief: (§14)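 Male SD rats (200-250 g), acclimated at least 1 week. Drug was given p.o. in sterile saline with 0.5% Tween 80 and 0.2% CMC-sodium, 30 min before PCP 5 mg/kg i.p. Rats were placed in a 40×40×45 cm open-field arena 5 min after PCP and video-tracked for 90 min. Read-out was total distance travelled, reported as mean ± SEM.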

Cytochrome P450 2C9 [21] = target: T4, Cytochrome P450 2C9; assay: as §1; format: ADME; settings: microsomes, 20 min, 10 µM; method in brief: as §2
Rattus norvegicus [22] = assay: Antipsychotic activity in Sprague-Dawley rat assessed as inhibition of PCP-induced hyperlocomotion at 50 mg/kg, po pretreated for 30 mins followed by PCP addition measured after 5 mins for 1.5 hrs by open field test; format: functional, organism-based; method in brief: as §14
CYP3A4 [23] = target: T9, CYP3A4; assay: as §7; format: ADME; settings: human microsomes, probe midazolam, read-out: TDI
Rattus norvegicus [24] = assay: Antipsychotic activity in Sprague-Dawley rat assessed as inhibition of PCP-induced prepulse inhibition deficit at 10 mg/kg, po pretreated for 30 mins followed by PCP addition measured after 5 mins to 10 mins; format: functional, organism-based
Method in brief: (§15)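 Male SD rats (200-250 g) were dosed p.o. in saline with 0.5% Tween 80 and 0.2% CMC-sodium, 30 min before PCP 5 mg/kg i.p. Acoustic startle PPI was tested in startle chambers 5-10 min after PCP. Startle magnitude was the mean of pulse-alone trials. n = 11-16 per group; mean ± SEM; ANOVA with post hoc tests.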

Cytochrome P450 2D6 [25] = target: T10, Cytochrome P450 2D6; assay: as §11; format: ADME; settings: microsomes, 20 min, 10 µM; method in brief: as §2
Rattus norvegicus [26] = assay: Antipsychotic activity in Sprague-Dawley rat assessed as inhibition of PCP-induced prepulse inhibition deficit at 50 mg/kg, po pretreated for 30 mins followed by PCP addition measured after 5 mins to 10 mins; format: functional, organism-based; method in brief: as §15

| Compound | inhibition at 20 min, 10 µM (CYP2C9 [1]) | half-life at 1 µM [2] | pIC50 [3] | inhibition at 0.5 h, 1 µM (PDE2A1) | inhibition [4] | inhibition at 20 min, 10 µM (CYP1A2 [5]) | half-life at 1 µM [6] | TDI (Cytochrome P450 2C9 [7]) | TDI (Cytochrome P450 3A4 [8]) | TDI (Cytochrome P450 2C19 [9]) | TDI (Cytochrome P450 1A2) | TDI (Cytochrome P450 2C19 [10]) | inhibition at 20 min, 10 µM (CYP2D6 [11]) | inhibition at 20 min, 10 µM (CYP3A4 [12]) | TDI (Cytochrome P450 2D6 [13]) | inhibition at 20 min, 10 µM (CYP1A2 [14]) | inhibition at 20 min, 10 µM (CYP2C19 [15]) | inhibition at 20 min, 10 µM (CYP2C9 [17]) | inhibition at 20 min, 10 µM (CYP2C19 [18]) | inhibition at 20 min, 10 µM (CYP2D6 [19]) | also measured |
| --- | --- | --- | --- | --- | --- | --- | --- | --- | --- | --- | --- | --- | --- | --- | --- | --- | --- | --- | --- | --- | --- |
| COc1ccc(-c2ccc(CNc3c(C)nc4c(N5CCOCC5)nccn34)cc2)cc1OC | 41% | 12.8 min | 6.34 | 5% | 92% | 29% | 18.2 min | Not Active | Not Active | Not Active | Not Active | Not Active | 24% | 42% | Not Active |  |  |  |  |  |  |
| Cc1ccc(-c2ccc(Cn3cnc4c(N5CCOCC5)ncnc43)cc2)cc1 | 30% | 49.5 min | 7.12 |  | 97% | 12% | 22.4 min | Not Active | Not Active | Not Active |  |  | 6% |  | Not Active | 20% | 44% |  |  |  | TDI (Cytochrome P450 3A4 [16]): Not Active |
| Cc1nc2c(N3CCOCC3)ncnc2n1Cc1ccc(-c2cnn(C)c2)cc1 | 10% | 99 min | 7.17 |  | 96% | 21% | 231 min |  | Not Active |  | Not Active |  | 7% | 40% |  |  | 22% | 40% | 80% | 20% |  |
| Cc1cc(-c2ccc(Cn3c(C)nc4c(N5CCOCC5)ncnc43)cc2)ccn1 | 18% | 23.9 min | 7.25 |  | 98% | 34% | 18.2 min |  | Not Active |  |  |  | 6% | 12% |  | 30% | 21% | 10% | 70% | 60% |  |
| Cc1nc2c(N3CCOCC3)ncnc2n1Cc1ccc(-c2cncnc2)cc1 |  | 69.3 min | 7.12 | 4% | 97% | 12% | 49.5 min | Not Active |  |  |  | Not Active |  | 22% |  | 10% |  |  | 90% | 30% | inhibition (Rattus norvegicus [20]): Active; TDI (Cytochrome P450 2C9 [21]): Not Active; inhibition (Rattus norvegicus [22]): inactive; inhibition at 20 min, 10 µM (CYP3A4 [23]): 20%; inhibition (Rattus norvegicus [24]): Active; TDI (Cytochrome P450 2D6 [25]): Not Active; inhibition (Rattus norvegicus [26]): inactive |
| Cc1nc2c(N3CCOCC3)ncnc2n1Cc1ccc(-c2ccccc2Cl)cc1 | 52% | 17.8 min | 7.42 | 29% | 98% | 15% | 43.3 min |  |  | Not Active | Not Active |  | 22% | 9% | Not Active |  | 65% | 10% |  |  | inhibition (Rattus norvegicus [20]): Active; inhibition (Rattus norvegicus [22]): inactive; inhibition at 20 min, 10 µM (CYP3A4 [23]): 50%; inhibition (Rattus norvegicus [24]): inactive; inhibition (Rattus norvegicus [26]): inactive |
